Measurements published in PMC2871064 (Cancer research, 2010).
Like-named read-outs stand apart in the source and are kept apart here.

Key:
stage 4 melanoma = conditions: cited from earlier work
SK-MEL-3 cells = test: Binding of [^131I]MIP-1145 to melanotic SK-MEL-3 cells; assay type: cell-based, human
How it was run: (§1)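 Cells per well: 50,000 for SK-MEL-3, 25,000 for A375, attached overnight. Time course: up to 6 h at 37 °C with 11.5 nM tracer (~9 × 10⁵ CPM/well) in D-MEM/0.5% BSA. Acid wash (50 mM glycine, 150 mM NaCl, pH 3.0, 4 °C, 5 min) strips the surface fraction for gamma counting; cells are scintillation-counted. Competition: 2 h, 3.6 nM tracer plus 1.6–1,600 nM unlabeled compound.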

A375 cells = test: Binding of [^131I]MIP-1145 to amelanotic A375 cells; assay type: cell-based, human
How it was run: as §1

[1] = 2 hours, 3.6 nM tracer, up to 1.6 uM cold compound

In the case of `CN(C)/N=N/c1[nH]cnc1C(N)=O` [Dacarbazine], the Objective response rate (stage 4 melanoma; stage 4 melanoma patients) is given as 16%.

In the case of `CCN(CC)CCNC(=O)c1cc(I)c(NC(=O)c2ccc(F)cc2)cc1OC` [MIP-1145, N-(2-diethylamino-ethyl)-4-(4-fluoro-benzamido)-5-iodo-2-methoxy-benzamide], the “Competition by non-radiolabeled MIP-1145 for [^131I]MIP-1145 binding” value (SK-MEL-3 cells; [1]) is reported as “very little competition”, the “Cell associated fraction of the total added” value (SK-MEL-3 cells; after 6 hours, 11.5 nM) is reported as “approximately 43%” and the “Competition by non-radiolabeled MIP-1145 for [^131I]MIP-1145 binding” value (A375 cells; [1]) is reported as “very little competition”. For the same compound, the “Cell associated fraction of the total added” value (A375 cells; after 6 hours, 11.5 nM) was “about 13%”.

For interferon alpha-2b, the Objective response rate (stage 4 melanoma; stage 4 disease, high-dose) is listed as 14%.
